Measurements published in article PMC9476207 (ACS Omega, 2022).

Experiments:
Assay in all cases: NCI-60 single-dose antiproliferative screen
Type in all cases: cell-based
CCRF-CEM = settings: Homo sapiens, 48 h, read-out: growth percent
Summary of the method: (§1)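 NCI-60 protocol. Lines were grown in RPMI 1640 with 5% FBS and 2 mM L-glutamine, plated and incubated 24 h at 37 °C; time-zero plates were TCA-fixed. The test compound was dissolved in DMSO, diluted in medium with 50 μg/mL gentamicin and given once at a final 10^-5 M (DMSO control) for 48 h. Cells were fixed with cold TCA (1 h, 4 °C) and stained with 0.4% SRB in 1% acetic acid for 10 min. Dye was dissolved in 10 mM Trizma base and read at 515 nm. Growth percent was calculated from time-zero, test and control ODs.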

MOLT-4 = settings: Homo sapiens, MOLT-4, 48 h, read-out: growth percent
Summary of the method: as §1

CAKI-1 = settings: Homo sapiens, CAKI-1, 48 h, read-out: growth percent
Summary of the method: as §1

MDA-MB-435 = settings: Homo sapiens, MDA-MB-435, 48 h, read-out: growth percent
Summary of the method: as §1

IGROV1 = settings: Homo sapiens, IGROV-1, 48 h, read-out: growth percent
Summary of the method: as §1

RPMI-8226 = settings: Homo sapiens, RPMI-8226, 48 h, read-out: growth percent
Summary of the method: as §1

NCI-H322M = settings: Homo sapiens, 48 h, read-out: growth percent
Summary of the method: as §1

SW-620 = settings: Homo sapiens, SW-620, 48 h, read-out: growth percent
Summary of the method: (§2)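 Cells grown in RPMI 1640 with 5% FBS and 2 mM L-glutamine, plated and held 24 h at 37 °C; time-zero plates TCA-fixed. DMSO stocks were diluted in gentamicin-containing medium to a final 10^-5 M, with a DMSO-only control. Exposure 48 h, 5% CO2. Adherent cells TCA-fixed 1 h at 4 °C, stained with 0.4% SRB, solubilised in 10 mM Trizma base, read at 515 nm. Growth percent derived from ODtzero, ODtest and ODctrl.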

SR = settings: Homo sapiens, 48 h, read-out: growth percent
Summary of the method: as §2

HCC-2998 = settings: Homo sapiens, HCC 2998, 48 h, read-out: growth percent
Summary of the method: as §1

MDA-MB-468 = settings: Homo sapiens, MDA-MB-468, 48 h, read-out: growth percent
Summary of the method: as §1

KM12 = settings: Homo sapiens, KM12, 48 h, read-out: growth percent
Summary of the method: as §1

UACC-257 = settings: Homo sapiens, UACC-257, 48 h, read-out: growth percent
Summary of the method: as §2

NCI-H460 = settings: Homo sapiens, NCI-H460, 48 h, read-out: growth percent
Summary of the method: as §1

SK-OV-3 = settings: Homo sapiens, SK-OV-3, 48 h, read-out: growth percent
Summary of the method: as §2

HS 578T = settings: Homo sapiens, 48 h, read-out: growth percent
Summary of the method: as §1

SF-295 = settings: Homo sapiens, SF-295, 48 h, read-out: growth percent
Summary of the method: as §1

SF-539 = settings: Homo sapiens, SF-539, 48 h, read-out: growth percent
Summary of the method: as §2

SK-MEL-2 = settings: Homo sapiens, SK-MEL-2, 48 h, read-out: growth percent
Summary of the method: as §2

UACC-62 = settings: Homo sapiens, UACC-62, 48 h, read-out: growth percent
Summary of the method: as §2

A549/ATCC = settings: Homo sapiens, A549, 48 h, read-out: growth percent
Summary of the method: as §1

TK-10 = settings: Homo sapiens, TK-10, 48 h, read-out: growth percent
Summary of the method: as §2

DU-145 = settings: Homo sapiens, DU-145, 48 h, read-out: growth percent
Summary of the method: as §1

NCI-H226 = settings: Homo sapiens, NCI-H226, 48 h, read-out: growth percent
Summary of the method: as §1

SN12C = settings: Homo sapiens, 48 h, read-out: growth percent
Summary of the method: as §2

T-47D = settings: Homo sapiens, T47D, 48 h, read-out: growth percent
Summary of the method: as §2

HOP-62 = settings: Homo sapiens, HOP-62, 48 h, read-out: growth percent
Summary of the method: as §1

NCI-H522 = settings: Homo sapiens, NCI-H522, 48 h, read-out: growth percent
Summary of the method: as §1

COLO205 = settings: Homo sapiens, COLO 205, 48 h, read-out: growth percent
Summary of the method: as §1

SNB-19 = settings: Homo sapiens, SNB-19, 48 h, read-out: growth percent
Summary of the method: as §2

RXF 393 = settings: Homo sapiens, RXF 393, 48 h, read-out: growth percent
Summary of the method: as §1

MCF-7 = settings: Homo sapiens, MCF7, 48 h, read-out: growth percent
Summary of the method: as §1

HT29 = settings: Homo sapiens, HT-29, 48 h, read-out: growth percent
Summary of the method: as §1

NCI-H23 = settings: Homo sapiens, NCI-H23, 48 h, read-out: growth percent
Summary of the method: as §1

UO-31 = settings: Homo sapiens, UO-31, 48 h, read-out: growth percent
Summary of the method: as §2

SF-268 = settings: Homo sapiens, SF-268, 48 h, read-out: growth percent
Summary of the method: as §1

Structure (SMILES)	activity at 10 µM (CCRF-CEM) [%]	activity at 10 µM (MOLT-4) [%]	activity at 10 µM (CAKI-1) [%]	activity at 10 µM (MDA-MB-435) [%]	activity at 10 µM (IGROV1) [%]	activity at 10 µM (RPMI-8226) [%]	activity at 10 µM (NCI-H322M) [%]	activity at 10 µM (SW-620) [%]	activity at 10 µM (SR) [%]	activity at 10 µM (HCC-2998) [%]	activity at 10 µM (MDA-MB-468) [%]	activity at 10 µM (KM12) [%]	activity at 10 µM (UACC-257) [%]	activity at 10 µM (NCI-H460) [%]	activity at 10 µM (SK-OV-3) [%]	activity at 10 µM (HS 578T) [%]	activity at 10 µM (SF-295) [%]	activity at 10 µM (SF-539) [%]	activity at 10 µM (SK-MEL-2) [%]	activity at 10 µM (UACC-62) [%]	other results
COc1cc(CNC(=O)CCCC/C=C/C(C)C)ccc1OCc1cn(-c2cc(OC)c(OC)c(OC)c2)nn1 [14m, (E)-N-(3-Methoxy-4-((1-(3,4,5-trimethoxyphenyl)-1H-1,2,3-triazol-4-yl)methoxy)benzyl)-8-methylnon-6-enamide]	96.3	92	79.5	106	103	79.4	89.1	102	86.6	91.8	80.4	103	93.6	102	89.9	69	105	92	97.6	87.8	activity at 10 µM (A549/ATCC): 91%; activity at 10 µM (TK-10): 91.6%; activity at 10 µM (DU-145): 85.4%; activity at 10 µM (NCI-H226): 91.4%; activity at 10 µM (SN12C): 102%; activity at 10 µM (T-47D): 95.8%; activity at 10 µM (HOP-62): 90.7%; activity at 10 µM (NCI-H522): 65.2%; activity at 10 µM (COLO205): 106%; activity at 10 µM (SNB-19): 85.1%; activity at 10 µM (RXF 393): 104%; activity at 10 µM (MCF-7): 102%; activity at 10 µM (HT29): 87.2%; activity at 10 µM (NCI-H23): 90.1%; activity at 10 µM (UO-31): 117%; activity at 10 µM (SF-268): 90.5%
COc1cc(CNC(=O)CCCC/C=C/C(C)C)ccc1OCc1cn(-c2ccc(C)cc2)nn1 [14n, (E)-N-(3-Methoxy-4-((1-(p-tolyl)-1H-1,2,3-triazol-4-yl)methoxy)benzyl)-8-methylnon-6-enamide]	87.3	83.5	88.5	109	98.5	74.1	89.4	102	75.5	108	92.4	96	88.2	93.2	94.4	89.7	98.9	100	91.9	70.2	activity at 10 µM (A549/ATCC): 84%; activity at 10 µM (TK-10): 101%; activity at 10 µM (DU-145): 97%; activity at 10 µM (NCI-H226): 75.8%; activity at 10 µM (SN12C): 89.3%; activity at 10 µM (T-47D): 77.4%; activity at 10 µM (HOP-62): 86.4%; activity at 10 µM (NCI-H522): 62.1%; activity at 10 µM (COLO205): 115%; activity at 10 µM (SNB-19): 77.9%; activity at 10 µM (RXF 393): 102%; activity at 10 µM (MCF-7): 96.3%; activity at 10 µM (HT29): 100%; activity at 10 µM (NCI-H23): 87.9%; activity at 10 µM (UO-31): 75.8%; activity at 10 µM (SF-268): 81.7%
CCc1ccc(-n2cc(COc3ccc(CNC(=O)CCCC/C=C/C(C)C)cc3OC)nn2)cc1 [14o, (E)-N-(4-((1-(4-Ethylphenyl)-1H-1,2,3-triazol-4-yl)methoxy)-3-methoxybenzyl)-8-methylnon-6-enamide]	86.8	79.6	77.4	107	102	74	90.5	103	87.5	99.7	79.8	100	86.4	103	102	78	100	104	95.2	71.4	activity at 10 µM (A549/ATCC): 88.3%; activity at 10 µM (TK-10): 87.4%; activity at 10 µM (DU-145): 93.8%; activity at 10 µM (NCI-H226): 76.7%; activity at 10 µM (SN12C): 98.5%; activity at 10 µM (T-47D): 111%; activity at 10 µM (HOP-62): 94.5%; activity at 10 µM (NCI-H522): 65.9%; activity at 10 µM (COLO205): 121%; activity at 10 µM (SNB-19): 85.7%; activity at 10 µM (RXF 393): 101%; activity at 10 µM (MCF-7): 102%; activity at 10 µM (HT29): 109%; activity at 10 µM (NCI-H23): 89.5%; activity at 10 µM (UO-31): 93.9%; activity at 10 µM (SF-268): 93%
COc1cc(CNC(=O)CCCC/C=C/C(C)C)ccc1OCc1cn(-c2ccc(C)c(C)c2)nn1 [14p, (E)-N-(4-((1-(3,4-Dimethylphenyl)-1H-1,2,3-triazol-4-yl)methoxy)-3-methoxybenzyl)-8-methylnon-6-enamide]	75.5	78.5	94.3	104	98.8	67.3	101	95.2	58.2	101	71.8	97.5	81.9	86.5	98.6	90.7	88.8	105	90.3	75.1	activity at 10 µM (A549/ATCC): 82.2%; activity at 10 µM (TK-10): 109%; activity at 10 µM (DU-145): 108%; activity at 10 µM (NCI-H226): 86.9%; activity at 10 µM (SN12C): 88.4%; activity at 10 µM (T-47D): 73.2%; activity at 10 µM (HOP-62): 97.4%; activity at 10 µM (NCI-H522): 80.7%; activity at 10 µM (COLO205): 106%; activity at 10 µM (SNB-19): 95.8%; activity at 10 µM (RXF 393): 98.2%; activity at 10 µM (MCF-7): 86.9%; activity at 10 µM (HT29): 97.8%; activity at 10 µM (NCI-H23): 74.9%; activity at 10 µM (UO-31): 75.7%; activity at 10 µM (SF-268): 94.6%
